For test [1], the target named is RAC-alpha serine/threonine-protein kinase (Homo sapiens) (UniProt P31749). Put plainly: Inhibition of AKT1/PKBalpha at 10 uM by HTRF assay relative to control. The gist of the method:
(§1)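 HTRF kinase assay, one panel of kinases. Inhibitor stock 50 µM in 100% DMSO; tested at 10 µM. ATP and substrate at final levels near Km. Final buffer: 50 mM Hepes/NaOH pH 7.4, 40 µM Na3VO4, 0.005% Tween-20, 1 mM DTT, MnCl2 or MgCl2 at kinase-dependent levels. Started by adding ATP/substrate. Reaction run at room temperature, time varied by kinase. Detection mix in 50 mM Hepes pH 7.4, 0.1% BSA, 150 mM KF, incubated ≥1 h at room temperature. Activity expressed as % of uninhibited control; n=2.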
Background: In TR-FRET formats the signal depends on donor and acceptor labels being close together.

The target of test [2] is Mitogen-activated protein kinase 1 (Homo sapiens) (UniProt P28482). Nature of the test: Inhibition of ERK2 at 10 uM by HTRF assay relative to control. The gist of the method: as §1
For test [3], the target named is T1, Mitogen-activated protein kinase 12 (Homo sapiens) (UniProt P53778).
T1 sequence (whole entry): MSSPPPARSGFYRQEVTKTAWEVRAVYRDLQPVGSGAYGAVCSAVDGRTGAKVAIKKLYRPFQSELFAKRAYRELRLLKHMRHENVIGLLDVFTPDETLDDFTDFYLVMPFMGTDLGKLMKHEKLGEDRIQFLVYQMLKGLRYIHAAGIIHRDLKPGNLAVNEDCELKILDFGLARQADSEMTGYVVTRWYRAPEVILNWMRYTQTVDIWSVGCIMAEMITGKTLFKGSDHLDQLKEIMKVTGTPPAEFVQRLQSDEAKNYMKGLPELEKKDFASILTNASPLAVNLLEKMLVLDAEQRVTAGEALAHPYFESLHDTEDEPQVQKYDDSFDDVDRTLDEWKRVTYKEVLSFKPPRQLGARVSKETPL
Put plainly: Inhibition of p38-gamma at 10 uM by HTRF assay relative to control. The gist of the method:
as §1

The target in test [4] is Tyrosine-protein kinase Fes/Fps (Homo sapiens) (UniProt P07332). Nature of the test: Inhibition of FES at 10 uM by HTRF assay relative to control. The gist of the method: as §1
The target of test [5] is Tyrosine-protein kinase Lck (Homo sapiens) (UniProt P06239). Nature of the test: Inhibition of Lck at 10 uM by HTRF assay relative to control. The gist of the method:
as §1

The target of test [6] is Protein-tyrosine kinase 6 (Homo sapiens) (UniProt Q13882). Nature of the test: Inhibition of Brk at 10 uM by HTRF assay relative to control. The gist of the method: as §1
The target in test [7] is High affinity nerve growth factor receptor (Homo sapiens) (UniProt P04629). Put plainly: Inhibition of TrkA at 10 uM by HTRF assay relative to control. The gist of the method: as §1
For test [8], the target named is Proto-oncogene tyrosine-protein kinase Src (Homo sapiens) (UniProt P12931). Nature of the test: Inhibition of Src at 10 uM by HTRF assay relative to control. The gist of the method:
as §1

Test [9] concerns the target Rho-associated protein kinase 2 (Homo sapiens) (UniProt O75116). Nature of the test: Inhibition of ROCK2 at 10 uM by HTRF assay relative to control. The gist of the method:
as §1

Test [10] deals with Ribosomal protein S6 kinase beta-1 (Homo sapiens) (UniProt P23443). Put plainly: Inhibition of p70S6K at 10 uM by HTRF assay relative to control. The gist of the method: as §1
The target of test [11] is T2, Serine/threonine-protein kinase Chk1 (Homo sapiens) (UniProt O14757).
T2 sequence (whole entry): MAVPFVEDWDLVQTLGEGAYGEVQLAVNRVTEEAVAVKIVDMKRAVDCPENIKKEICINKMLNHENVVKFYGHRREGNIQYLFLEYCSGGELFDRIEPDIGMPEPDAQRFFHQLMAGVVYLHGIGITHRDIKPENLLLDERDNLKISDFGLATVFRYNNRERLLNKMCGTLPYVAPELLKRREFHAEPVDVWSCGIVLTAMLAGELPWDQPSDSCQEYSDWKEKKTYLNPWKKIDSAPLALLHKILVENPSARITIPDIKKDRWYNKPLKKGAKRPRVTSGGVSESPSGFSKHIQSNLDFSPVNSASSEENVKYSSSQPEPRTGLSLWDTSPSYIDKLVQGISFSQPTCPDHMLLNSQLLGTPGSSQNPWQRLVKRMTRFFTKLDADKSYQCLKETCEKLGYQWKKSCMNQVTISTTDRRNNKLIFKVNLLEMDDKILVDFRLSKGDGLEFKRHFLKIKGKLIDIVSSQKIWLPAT
Put plainly: Inhibition of CHK1 at 10 uM by HTRF assay relative to control. The gist of the method: as §1

Test [12] addresses Tyrosine-protein kinase ABL1 (Homo sapiens) (UniProt P00519). Put plainly: Inhibition of Abl at 10 uM by HTRF assay relative to control. The gist of the method: as §1
Test [13] concerns the target Tyrosine-protein kinase Lyn (Homo sapiens) (UniProt P07948). Put plainly: Inhibition of Lyn at 10 uM by HTRF assay relative to control. The gist of the method:
as §1

Test [14] can be described thus: Inhibition of PKA at 10 uM by HTRF assay relative to control. The gist of the method: as §1
Test [15] is described as follows: Inhibition of IRK at 10 uM by HTRF assay relative to control. The gist of the method: as §1
In test [16] the target is Serine/threonine-protein kinase Chk2 (Homo sapiens) (UniProt O96017). Put plainly: Inhibition of CHK2 at 10 uM by HTRF assay relative to control. The gist of the method: as §1
Test [17] addresses Cyclin-dependent kinase 1 (Homo sapiens) (UniProt P06493). Nature of the test: Inhibition of CDK1 at 10 uM by HTRF assay relative to control. The gist of the method:
as §1

Test [18] has as its target Insulin-like growth factor 1 receptor (Homo sapiens) (UniProt P08069). Nature of the test: Inhibition of IGF1R at 10 uM by HTRF assay relative to control. The gist of the method:
as §1

The target of test [19] is Cyclin-dependent kinase 2 (Homo sapiens) (UniProt P24941). Put plainly: Inhibition of CDK2 at 10 uM by HTRF assay relative to control. The gist of the method:
as §1

Test [20] concerns the target Mitogen-activated protein kinase 8 (Homo sapiens) (UniProt P45983). Put plainly: Inhibition of JNK1 at 10 uM by HTRF assay relative to control. The gist of the method:
as §1

Cyclin-dependent kinase 1 (Homo sapiens), sequence (P06493 whole entry, looked up): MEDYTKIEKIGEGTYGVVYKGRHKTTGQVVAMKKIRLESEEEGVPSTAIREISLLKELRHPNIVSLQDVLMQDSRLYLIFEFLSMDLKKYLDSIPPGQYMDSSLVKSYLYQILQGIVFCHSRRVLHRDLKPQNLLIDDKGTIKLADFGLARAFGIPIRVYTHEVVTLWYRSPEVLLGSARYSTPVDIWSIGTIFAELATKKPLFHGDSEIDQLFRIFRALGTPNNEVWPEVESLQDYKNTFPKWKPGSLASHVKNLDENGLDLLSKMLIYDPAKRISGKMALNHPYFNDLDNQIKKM
Insulin-like growth factor 1 receptor (Homo sapiens), sequence (P08069 31-736 limits assumed): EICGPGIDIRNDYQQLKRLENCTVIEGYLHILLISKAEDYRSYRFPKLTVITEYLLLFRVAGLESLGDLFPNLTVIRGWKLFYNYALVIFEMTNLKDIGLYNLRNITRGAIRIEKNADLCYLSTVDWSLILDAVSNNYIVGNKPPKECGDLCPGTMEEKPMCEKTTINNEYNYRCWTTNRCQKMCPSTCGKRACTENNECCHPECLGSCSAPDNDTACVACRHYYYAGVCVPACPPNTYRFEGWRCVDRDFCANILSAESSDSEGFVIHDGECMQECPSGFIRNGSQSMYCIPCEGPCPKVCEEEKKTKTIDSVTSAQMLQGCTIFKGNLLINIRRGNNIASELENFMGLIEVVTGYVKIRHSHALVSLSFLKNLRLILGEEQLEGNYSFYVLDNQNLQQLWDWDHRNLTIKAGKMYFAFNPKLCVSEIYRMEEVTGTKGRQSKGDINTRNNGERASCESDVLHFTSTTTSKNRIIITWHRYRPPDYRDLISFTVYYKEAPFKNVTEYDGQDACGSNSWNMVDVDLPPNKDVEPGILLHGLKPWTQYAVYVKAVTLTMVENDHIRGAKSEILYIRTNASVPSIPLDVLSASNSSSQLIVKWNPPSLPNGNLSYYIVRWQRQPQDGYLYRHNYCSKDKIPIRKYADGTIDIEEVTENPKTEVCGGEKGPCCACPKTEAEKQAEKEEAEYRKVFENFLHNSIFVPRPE
Insulin-like growth factor 1 receptor (Homo sapiens), sequence (P08069 741-1367 limits assumed): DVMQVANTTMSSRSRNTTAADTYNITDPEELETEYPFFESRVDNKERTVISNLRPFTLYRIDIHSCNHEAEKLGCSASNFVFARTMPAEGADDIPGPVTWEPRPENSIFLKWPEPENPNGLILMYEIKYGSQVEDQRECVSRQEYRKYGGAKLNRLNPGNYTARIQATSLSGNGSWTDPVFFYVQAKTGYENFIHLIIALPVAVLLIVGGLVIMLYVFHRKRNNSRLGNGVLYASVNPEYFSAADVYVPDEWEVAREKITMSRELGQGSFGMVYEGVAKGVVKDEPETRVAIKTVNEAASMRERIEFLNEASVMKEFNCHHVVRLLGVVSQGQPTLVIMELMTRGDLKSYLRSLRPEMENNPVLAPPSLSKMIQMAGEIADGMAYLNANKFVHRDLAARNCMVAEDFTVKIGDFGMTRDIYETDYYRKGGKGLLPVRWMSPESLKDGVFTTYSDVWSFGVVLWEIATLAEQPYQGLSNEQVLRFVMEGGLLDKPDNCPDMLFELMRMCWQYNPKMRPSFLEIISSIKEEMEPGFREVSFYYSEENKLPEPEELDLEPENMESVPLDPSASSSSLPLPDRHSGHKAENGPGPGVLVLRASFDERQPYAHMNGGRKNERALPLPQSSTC
RAC-alpha serine/threonine-protein kinase (Homo sapiens), sequence (P31749 whole entry): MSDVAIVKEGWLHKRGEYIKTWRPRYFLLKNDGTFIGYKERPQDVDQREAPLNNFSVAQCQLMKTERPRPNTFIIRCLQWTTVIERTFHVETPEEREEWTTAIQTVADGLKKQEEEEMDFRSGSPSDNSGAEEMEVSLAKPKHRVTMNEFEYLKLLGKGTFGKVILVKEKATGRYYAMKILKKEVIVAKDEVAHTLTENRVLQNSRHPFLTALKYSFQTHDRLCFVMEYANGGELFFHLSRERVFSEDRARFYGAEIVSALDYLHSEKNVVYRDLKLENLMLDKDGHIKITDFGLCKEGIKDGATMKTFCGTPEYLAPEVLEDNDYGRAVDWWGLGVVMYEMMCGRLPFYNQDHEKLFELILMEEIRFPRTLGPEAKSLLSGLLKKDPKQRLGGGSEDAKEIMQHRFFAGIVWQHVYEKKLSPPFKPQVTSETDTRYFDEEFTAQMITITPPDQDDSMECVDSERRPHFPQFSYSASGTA
Tyrosine-protein kinase Lyn (Homo sapiens), sequence (P07948 2-512 limits assumed): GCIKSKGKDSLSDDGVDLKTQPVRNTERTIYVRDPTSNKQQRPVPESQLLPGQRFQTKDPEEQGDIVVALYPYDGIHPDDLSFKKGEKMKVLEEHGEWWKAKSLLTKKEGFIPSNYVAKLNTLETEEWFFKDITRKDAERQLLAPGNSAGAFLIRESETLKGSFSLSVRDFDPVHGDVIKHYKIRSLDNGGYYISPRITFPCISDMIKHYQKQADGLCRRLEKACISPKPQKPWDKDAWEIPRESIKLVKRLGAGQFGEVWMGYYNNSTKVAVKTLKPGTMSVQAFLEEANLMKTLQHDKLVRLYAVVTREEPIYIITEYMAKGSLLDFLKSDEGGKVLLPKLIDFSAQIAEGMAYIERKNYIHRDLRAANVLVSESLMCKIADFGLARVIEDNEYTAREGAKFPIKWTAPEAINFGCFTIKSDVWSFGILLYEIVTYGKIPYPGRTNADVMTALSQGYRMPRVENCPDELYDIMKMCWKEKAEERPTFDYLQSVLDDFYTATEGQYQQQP
Tyrosine-protein kinase ABL1 (Homo sapiens), sequence (P00519 whole entry): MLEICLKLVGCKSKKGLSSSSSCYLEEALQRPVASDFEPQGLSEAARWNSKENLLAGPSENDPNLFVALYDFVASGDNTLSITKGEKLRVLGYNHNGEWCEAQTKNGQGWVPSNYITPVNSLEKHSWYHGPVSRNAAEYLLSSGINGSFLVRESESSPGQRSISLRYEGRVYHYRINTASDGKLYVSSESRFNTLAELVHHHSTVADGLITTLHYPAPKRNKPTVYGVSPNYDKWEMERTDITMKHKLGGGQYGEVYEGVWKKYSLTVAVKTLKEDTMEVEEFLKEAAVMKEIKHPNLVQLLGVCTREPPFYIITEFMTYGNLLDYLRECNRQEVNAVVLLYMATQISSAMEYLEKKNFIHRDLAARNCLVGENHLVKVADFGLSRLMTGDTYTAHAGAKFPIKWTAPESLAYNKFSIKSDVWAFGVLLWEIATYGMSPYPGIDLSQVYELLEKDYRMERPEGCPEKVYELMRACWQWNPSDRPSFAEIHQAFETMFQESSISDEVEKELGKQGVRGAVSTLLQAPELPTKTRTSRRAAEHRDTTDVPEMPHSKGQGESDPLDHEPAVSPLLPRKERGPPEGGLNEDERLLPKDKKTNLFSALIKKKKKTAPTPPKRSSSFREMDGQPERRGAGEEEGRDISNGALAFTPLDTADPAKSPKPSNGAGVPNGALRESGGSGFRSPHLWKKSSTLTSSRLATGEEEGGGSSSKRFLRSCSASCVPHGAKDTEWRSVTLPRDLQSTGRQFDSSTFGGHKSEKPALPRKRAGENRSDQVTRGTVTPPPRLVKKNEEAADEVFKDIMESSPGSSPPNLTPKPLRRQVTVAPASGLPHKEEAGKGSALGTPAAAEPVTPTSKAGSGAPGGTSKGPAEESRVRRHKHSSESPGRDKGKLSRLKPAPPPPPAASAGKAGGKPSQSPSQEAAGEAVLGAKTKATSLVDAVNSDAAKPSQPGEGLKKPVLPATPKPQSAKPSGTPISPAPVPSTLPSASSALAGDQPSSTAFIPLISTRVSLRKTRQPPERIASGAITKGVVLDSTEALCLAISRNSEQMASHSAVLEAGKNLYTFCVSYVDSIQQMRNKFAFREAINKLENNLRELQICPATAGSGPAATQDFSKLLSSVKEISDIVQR
Proto-oncogene tyrosine-protein kinase Src (Homo sapiens), sequence (P12931 2-536 limits assumed): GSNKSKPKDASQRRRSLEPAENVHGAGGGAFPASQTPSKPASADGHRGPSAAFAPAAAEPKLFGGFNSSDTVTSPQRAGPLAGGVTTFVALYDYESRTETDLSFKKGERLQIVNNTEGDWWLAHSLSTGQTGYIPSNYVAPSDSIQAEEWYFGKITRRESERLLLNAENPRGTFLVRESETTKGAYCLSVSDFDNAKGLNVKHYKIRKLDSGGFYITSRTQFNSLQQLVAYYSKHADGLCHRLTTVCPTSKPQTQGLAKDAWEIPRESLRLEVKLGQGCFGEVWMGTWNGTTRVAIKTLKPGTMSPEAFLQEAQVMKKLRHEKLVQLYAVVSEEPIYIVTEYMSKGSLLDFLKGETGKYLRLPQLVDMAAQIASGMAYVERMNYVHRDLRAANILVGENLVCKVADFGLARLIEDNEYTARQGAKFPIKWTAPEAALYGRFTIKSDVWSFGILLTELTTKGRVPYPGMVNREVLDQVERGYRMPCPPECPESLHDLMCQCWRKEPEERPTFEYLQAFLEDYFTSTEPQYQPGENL
Mitogen-activated protein kinase 1 (Homo sapiens), sequence (P28482 whole entry): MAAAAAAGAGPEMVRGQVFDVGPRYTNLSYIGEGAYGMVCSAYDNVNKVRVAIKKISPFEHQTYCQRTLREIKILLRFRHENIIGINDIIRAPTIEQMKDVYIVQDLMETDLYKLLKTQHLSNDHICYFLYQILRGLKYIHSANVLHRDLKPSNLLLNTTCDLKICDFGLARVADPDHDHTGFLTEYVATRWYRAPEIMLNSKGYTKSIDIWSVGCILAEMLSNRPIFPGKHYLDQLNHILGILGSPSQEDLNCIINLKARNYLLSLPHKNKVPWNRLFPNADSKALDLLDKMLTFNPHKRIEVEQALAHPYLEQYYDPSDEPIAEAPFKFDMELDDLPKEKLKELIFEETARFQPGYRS

Regarding `Cc1cccc(N(C)c2cc(Nc3cccc(C(=O)N4CCCC5CCCCC54)c3)ncn2)c1` (stereo not given), the inhibition in test [1] came to 6%; in test [2] it was 0%; in test [3] it was 1%; in test [4], 7%; in test [5] it was 0%; in [6], 32%. Besides, the inhibition in test [7] was 12%; in [8], 3%; in test [9], 0%; in test [10], 12%; in test [11], 2%; in test [12] it was 13%. Also, the inhibition in [13] stood at 9%; in [14], 0%; in [15] it was 0%; in [16], 2%; in [17], 0%; in test [18] it was 0%. In addition, the figures for the inhibition in test [19] and in test [20] were 4% and 2%, respectively.
As for `Cc1ccc(CN2CCN(c3nccc(C(C#N)c4ccccn4)n3)CC2)cc1` (stereo not given), the inhibition in [1] was 0%; in test [2], 0%; in test [3] it was 0%; in test [4] it was 3%; in [5], 0%; in [6] it was 0%. Moreover, the inhibition in test [7] was 5%; in test [8], 4%; in test [9] it was 0%; in [10], 11%; in test [11], 8%; in test [12], 5%. Besides, the inhibition in test [13] turned out to be 3%; in [14], 0%; in test [15], 0%; in test [16], 0%; in test [17], 0%; in [18], 0%. Moreover, the inhibition in test [19] is 7%; in test [20] it was 2%.
Turning to `COc1ccc(NC(=O)Cc2ccc(Nc3cc(N(C)c4cccc(C)c4)ncn3)cc2)cn1`, the inhibition in [1] was determined as 0%; in test [2] it was 4%; in test [3] it was 1%; in test [4] it was 0%; in test [5], 0%; in test [6] it was 4%. The inhibition in [7] is 10%; in test [8], 1%; in test [9] it was 0%; in test [10], 6%; in test [11] it was 4%; in [12], 13%. Moreover, the inhibition in [13] turned out to be 18%; in test [14] it was 0%; in [15] it was 0%; in test [16], 1%; in test [17], 0%; in test [18], 6%. In addition, the results for the inhibition in test [19] and in test [20] were 6% and 4%, respectively.
As for `Cc1cccc(N(C)c2cc(Nc3cccc(C(=O)NCc4ccc(N(C)C)cc4)c3)ncn2)c1`, the inhibition in test [1] amounted to 0%; in test [2], 3%; in test [3], 0%; in test [4], 4%; in test [5], 0%; in test [6] it was 3%. Besides, the inhibition was determined as 8% in [7]; 4% in test [8]; 0% in test [9]; 3% in test [10]; 1% in test [11]; 11% in [12]. For the same compound, the inhibition was 9% in [13]; 0% in test [14]; 0% in test [15]; 0% in test [16]; 0% in test [17]; 0% in test [18]. Moreover, the inhibition in test [19] is 1%; in test [20], 0%.
Consider `Cc1cccc(N(C)c2cc(Nc3ccc(CC(=O)Nc4ccc5ncsc5c4)cc3)ncn2)c1`, for which the inhibition stood at 0% in test [1]; 2% in test [2]; 0% in test [3]; 24% in [4]; 0% in test [5]; 29% in [6]. Moreover, the inhibition in test [7] was 23%; in test [8] it was 6%; in test [9] it was 22%; in test [10], 18%; in test [11], 1%; in test [12], 18%. Further, the inhibition in test [13] is 16%; in [14] it was 0%; in [15] it was 0%; in test [16] it was 0%; in [17], 0%; in [18] it was 0%. The inhibition in test [19] was determined as 4%; in [20], 7%.
For `CN(CCCn1ccnc1)C(=O)[C@@H]1CCCN1c1nccc(Nc2ccccc2)n1`, the inhibition came out at 0% in [1]; 0% in [2]; 1% in test [3]; 1% in test [4]; 0% in test [5]; 4% in [6]. Also, the inhibition was 11% in test [7]; 8% in [8]; 1% in [9]; 6% in test [10]; 0% in test [11]; 2% in test [12]. For the same compound, the inhibition in test [13] was 0%; in test [14], 0%; in test [15], 0%; in test [16], 5%; in [17], 0%; in test [18] it was 0%. In addition, the inhibition was found to be 24% in [19] and 0% in test [20].
On to `O=C(CN1CCN(c2ncnc3c2CN(Cc2ccccc2)CC3)CC1)Nc1cc(F)ccc1F`, for which the inhibition was 0% in test [1]; 0% in test [2]; 0% in [3]; 11% in test [4]; 0% in test [5]; 9% in [6]. In addition, the inhibition in test [7] was determined as 10%; in test [8] it was 1%; in test [9], 0%; in test [10], 8%; in test [11] it was 0%; in [12], 3%. Also, the inhibition in test [13] amounted to 2%; in test [14] it was 0%; in test [15] it was 0%; in test [16] it was 5%; in test [17] it was 0%; in test [18], 0%. The inhibition came out at 9% in [19] and 0% in [20].
For `Cc1cccc(Oc2ccnc(N3CCN(C(=O)c4c(C)noc4C)CC3)n2)c1`, the inhibition in test [1] was determined as 1%; in [2] it was 0%; in [3] it was 7%; in test [4], 7%; in [5], 0%; in [6], 2%. Besides, the inhibition in test [7] was determined as 8%; in test [8], 0%; in test [9], 0%; in test [10] it was 5%; in test [11], 3%; in [12], 0%. The inhibition was 0% in test [13]; 2% in [14]; 0% in [15]; 3% in test [16]; 0% in [17]; 0% in test [18]. Moreover, the results for the inhibition in test [19] and in [20] were 2% and 13%, respectively.
On to `Nc1nc(Nc2ccc(C(=O)NCCc3ccncc3)cc2)cc(N2CCOCC2)n1`, for which the inhibition in test [1] is 2%; in test [2] it was 0%; in test [3] it was 3%; in test [4], 9%; in test [5], 0%; in [6], 0%. For the same compound, the inhibition in test [7] was found to be 7%; in [8], 3%; in [9], 1%; in test [10], 11%; in test [11], 2%; in test [12] it was 6%. The inhibition in test [13] is 1%; in test [14] it was 3%; in test [15] it was 0%; in test [16] it was 0%; in test [17], 0%; in test [18], 0%. Besides, the inhibition in [19] turned out to be 2%; in [20] it was 11%.

As a reminder, the inhibition is the drop in the measured response relative to a control, in per cent. Low values mean a response near the control, high ones a response far below the control.
